≈ marks a conversion by molar mass, not a printed value. Where “and” joins values, the source holds several entries; their conditions need not be identical. Equal entries are not always repeated.
How the values were obtained:
[1] = molecular target: T1, Holo-[acyl-carrier-protein] synthase (Bacillus subtilis (strain 168), UniProt P96618); assay: Inhibitory activity against Bacillus subtilis AcpS by HTRF assay
T1 sequence (P96618 whole entry): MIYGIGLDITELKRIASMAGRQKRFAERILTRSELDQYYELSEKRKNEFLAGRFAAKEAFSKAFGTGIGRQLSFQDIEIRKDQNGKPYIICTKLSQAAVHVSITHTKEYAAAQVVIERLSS

Streptococcus pneumoniae = assay: Inhibitory activity against penicillin-resistant Streptococcus pneumoniae penR; assay type: functional
In short: (§1)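 Broth microdilution per NCCLS in Mueller-Hinton II broth; serial compound dilutions inoculated to 10⁵ CFU/mL, incubated 18–22 h at 35 °C in ambient air. MIC taken as lowest concentration completely inhibiting visible growth (unaided eye).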

Enterococcus faecalis = assay: Inhibitory activity against vancomycin-resistant Enterococcus faecalis VRE; assay type: functional; in short: as §1
Bacillus subtilis = assay: Inhibitory activity against Bacillus subtilis 168; assay type: functional
In short: (§2)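 Broth microdilution per NCCLS in Mueller-Hinton II broth; serial dilutions in microtiter wells, inoculum 10⁵ CFU/mL, 100 μL final. Incubated 18–22 h at 35 °C in ambient air. MIC taken as lowest concentration giving complete visible growth inhibition by unaided eye.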

Candida albicans = assay: Inhibitory activity against Candida albicans; assay type: functional; in short: as §2
Staphylococcus aureus = assay: Inhibitory activity against methicillin-resistant Staphylococcus aureus MRSA; assay type: functional; in short: as §1
Escherichia coli = assay: Inhibitory activity against Escherichia coli; assay type: functional; in short: as §2

Row | SMILES | IC50 [1] | MIC (Streptococcus pneumoniae) [µg/mL] | MIC (Enterococcus faecalis) [µg/mL] | MIC (Bacillus subtilis) [µg/mL] | MIC (Candida albicans) [µg/mL] | MIC (Staphylococcus aureus) [µg/mL] | MIC (Escherichia coli) [µg/mL]
1 | O=C(O)c1cc(Cl)ccc1NC(=O)c1cccc2c1-c1ccccc1C2=O | 821 nM and 820 nM |  |  |  |  |  | 
2 | CC(Cc1ccccc1)C(=O)Nc1ccc(Cl)cc1C(=O)O (configuration not stated) | 2830 nM and 2800 nM |  |  |  |  |  | 
3 | NS(=O)(=O)c1cc(C(=O)O)c(NCc2ccco2)cc1Cl [FUROSEMIDE] | 12700 nM |  |  |  |  |  | 
4 | C/C(=C\c1ccc(Cl)cc1)C(=O)Nc1cc(Cl)ccc1C(=O)O | 32300 nM | 32 (≈ 91.4 µM) | 64 (≈ 183 µM) | 32 (≈ 91.4 µM) | > 128 | 32 (≈ 91.4 µM) | > 128
5 | CSC(Cc1ccc(Cl)cc1)C(=O)Nc1ccc(Cl)cc1C(=O)O (configuration not stated) | 1430 nM and 1400 nM | 64 (≈ 167 µM) | 128 (≈ 333 µM) | 64 (≈ 167 µM) | > 128 | 64 (≈ 167 µM) | > 128
